Source: ChEMBL document CHEMBL3351994, “Synthesis and biological evaluation of novel millepachine derivatives as a new class of tubulin polymerization inhibitors” (J Med Chem, 2014)

Legend:
Mus musculus [1] = assay: Toxicity in cisplatin-resistant human […] cells xenografted Balb/C mouse assessed as mortality level at 5 mg/kg, iv dosed every 4 days for 4 days; type: organism-based, A2780cisR; set-up: dose 5 mg/kg, route intravenous; details: in vivo, 96 h
In short: (§1)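 Female Balb/C or athymic nude mice, 5−6 weeks old, implanted sc in the right flank/armpit with 5 × 10^6 cells in HBSS. Once tumors reached 100 mm3, mice were randomized (6 per group) and dosed with vehicle (2.5% Tween-80, 2.5% ethanol) or drug. Toxicity signs and mortality observed daily. Body weight and caliper tumor volume measured every 2 days.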

[2] = Antitumor activity against mouse C26 cells xenografted in Balb/C mouse assessed as tumor mass changes at 5 mg/kg, iv dosed every 4 days for 4 days; type: functional
In short: (§2)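 Female Balb/c or athymic nude mice, 5–6 weeks old. 5 × 10^6 cells in HBSS implanted sc in the right flank/armpit. Treatment began at tumor volume 100 mm3, 6 mice per group; vehicle was 2.5% Tween-80 and 2.5% ethanol. Tumor volume (π/6 × L × W²) and body weight measured every 2 days. Inhibition = (1 − treated/control tumor weight) × 100%.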

[3] = Antitumor activity against cisplatin-resistant human […] cells xenografted in Balb/C mouse assessed as tumor mass changes at 5 mg/kg, iv dosed every 4 days for 4 days; type: functional, A2780cisR; in short: as §2
HepG2 [4] = assay: Antiproliferative activity against human HepG2 cells assessed as inhibition of cell proliferation after 48 hrs by MTT assay; type: functional, cell-based
In short: (§3)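 Cells grown at 37 °C in humidified 5% CO2. K562, C26 and HCT lines in RPMI-1640; other lines in DMEM; both media with 10% FBS, penicillin and streptomycin. 1000 cells/well seeded, incubated overnight, then compound at various doses for 48 h. MTT added for 4 h, formazan dissolved in DMSO, absorbance read at 590 nm. IC50 from dose–response curves, mean ± SEM of at least three independent experiments.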

[5] = Antiproliferative activity against mouse C26 cells assessed as inhibition of cell proliferation after 48 hrs by MTT assay; type: functional, cell-based; details: C26, 48 h; in short: as §3
[6] = Antiproliferative activity against human DLD1 cells assessed as inhibition of cell proliferation after 48 hrs by MTT assay; type: functional, cell-based; details: DLD-1, 48 h; in short: as §3
[7] = Antiproliferative activity against human HCT15 cells assessed as inhibition of cell proliferation after 48 hrs by MTT assay; type: functional, cell-based; details: HCT-15, 48 h; in short: as §3
NCI-H358 = assay: Antiproliferative activity against human NCI-H358 cells assessed as inhibition of cell proliferation after 48 hrs by MTT assay; type: functional, cell-based; details: NCI-H358, 48 h; in short: as §3
MCF7 = assay: Antiproliferative activity against human MCF7 cells assessed as inhibition of cell proliferation after 48 hrs by MTT assay; type: functional, cell-based; details: MCF7, 48 h; in short: as §3
[8] = Antiproliferative activity against human A2780S cells assessed as inhibition of cell proliferation after 48 hrs by MTT assay; type: functional, cell-based; details: A2780, 48 h
In short: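 Cells grown in DMEM with 10% FBS, penicillin/streptomycin at 37 °C, 5% CO2. 1000 cells/well seeded, incubated overnight, then exposed to various doses for 48 h. MTT added for 4 h, formazan dissolved in DMSO, absorbance read at 590 nm. IC50 = concentration inhibiting proliferation by 50%, mean ± SEM of dose–response curves from at least three independent experiments.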

AGS = assay: Antiproliferative activity against human AGS cells assessed as inhibition of cell proliferation after 48 hrs by MTT assay; type: functional, cell-based; in short: as §3
U-251 = assay: Antiproliferative activity against human U251 cells assessed as inhibition of cell proliferation after 48 hrs by MTT assay; type: functional, cell-based; details: U-251, 48 h; in short: as §3
[9] = Antiproliferative activity against taxol resistant human […] cells assessed as inhibition of cell proliferation after 48 hrs by MTT assay; type: functional, cell-based; details: A2780, 48 h; in short: as §3
[10] = Antiproliferative activity against taxol resistant human HCT8 cells assessed as inhibition of cell proliferation after 48 hrs by MTT assay; type: functional, cell-based; details: HCT-8, 48 h; in short: as §3
Mus musculus [11] = assay: Toxicity in mouse C26 cells xenografted Balb/C mouse assessed as body weight changes at 5 mg/kg, iv dosed every 4 days for 4 days; type: organism-based; set-up: dose 5 mg/kg, route intravenous; details: in vivo, 96 h
In short: (§4)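 Xenografts: 5 × 10^6 tumour cells injected sc in right armpit/flank of 5−6-week-old female mice; at 100 mm3 tumour volume, randomized (6 per group) and dosed in vehicle of 2.5% Tween-80 and 2.5% ethanol; body weights and caliper tumour volumes recorded every 2 days, toxicity signs and mortality daily.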

Mus musculus [12] = assay: Toxicity in cisplatin-resistant human […] cells xenografted Balb/C mouse assessed as body weight changes at 5 mg/kg, iv dosed every 4 days for 4 days; type: organism-based, A2780cisR; set-up: dose 5 mg/kg, route intravenous; details: in vivo, 96 h; in short: as §4
Mus musculus [13] = assay: Toxicity in mouse C26 cells xenografted Balb/C mouse assessed as mortality level at 5 mg/kg, iv dosed every 4 days for 4 days; type: organism-based; set-up: dose 5 mg/kg, route intravenous; details: in vivo, 96 h; in short: as §1
Mus musculus [14] = assay: Toxicity in human HepG2 cells xenografted Balb/C mouse assessed as mortality level at 5 mg/kg, iv dosed every 2 days for 11 days; type: organism-based; set-up: dose 5 mg/kg, route intravenous; details: in vivo; in short: as §1
HepG2 [15] = assay: Antitumor activity against human HepG2 cells xenografted in Balb/C mouse assessed as tumor mass changes at 5 mg/kg, iv dosed every 2 days for 11 days; type: functional; in short: as §2
[16] = Antiproliferative activity against adriamycin resistant human MCF7/ADR cells assessed as inhibition of cell proliferation after 48 hrs by MTT assay; type: functional, cell-based; details: NCI/ADR-RES; in short: as §3
Mus musculus [17] = assay: Toxicity in human HepG2 cells xenografted Balb/C mouse assessed as body weight changes at 5 mg/kg, iv dosed every 2 days for 11 days; type: organism-based; set-up: dose 5 mg/kg, route intravenous; details: in vivo; in short: as §4
Mus musculus [18] = assay: Toxicity in human A2780S cells xenografted Balb/C mouse assessed as mortality level at 10 mg/kg, iv dosed every 2 days for 8 days; type: organism-based, A2780; set-up: dose 10 mg/kg, route intravenous; details: in vivo; in short: as §1
Mus musculus [19] = assay: Toxicity in cisplatin-resistant human […] cells xenografted Balb/C mouse assessed as mortality level at 10 mg/kg, iv dosed every 2 days for 7 days; type: organism-based, A2780cisR; set-up: dose 10 mg/kg, route intravenous; details: in vivo; in short: as §1
Mus musculus [20] = assay: Toxicity in human HepG2 cells xenografted Balb/C mouse assessed as mortality level at 25 mg/kg, po dosed every 2 days for 11 days; type: organism-based; set-up: dose 25 mg/kg, route oral; details: in vivo; in short: as §1
[21] = Antitumor activity against mouse C26 cells xenografted in Balb/C mouse assessed as tumor mass changes at 10 mg/kg, iv dosed every 2 days for 8 days; type: functional; in short: as §2
[22] = Antitumor activity against human A2780S cells xenografted in Balb/C mouse assessed as tumor mass changes at 10 mg/kg, iv dosed every 2 days for 8 days; type: functional, A2780; in short: as §2
[23] = Antitumor activity against cisplatin-resistant human […] cells xenografted in Balb/C mouse assessed as tumor mass changes at 10 mg/kg, iv dosed every 2 days for 7 days; type: functional, A2780cisR; in short: as §2
HepG2 [24] = assay: Antitumor activity against human HepG2 cells xenografted in Balb/C mouse assessed as tumor mass changes at 25 mg/kg, po dosed every 2 days for 11 days; type: functional; in short: as §2
[25] = Solubility in PBS solution by nephelometry; type: physicochemical
In short: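 Maximum soluble concentration in PBS, determined by nephelometry.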

[26] = Toxicity in iv dosed BALB/c mouse; type: organism-based; details: in vivo
In short: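 Maximum tolerated dose in BALB/c mice (SPF, 18−22 g, 6−8 weeks, half female and half male). Graded doses given intravenously, n = 4 per dose. Survival and adverse effects recorded every other day after dosing. MTD defined as the largest dose given before one death occurs.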

Rattus norvegicus [27] = assay: Systemic clearance in rat at 3 mg/kg, iv; type: ADME, organism-based; set-up: dose 3 mg/kg, route intravenous; details: in vivo
[28] = Volume of distribution at steady state in rat at 3 mg/kg, iv; type: ADME, organism-based; set-up: dose 3 mg/kg, route intravenous; details: in vivo, read-out: Vdss
Rattus norvegicus [29] = assay: AUC in rat at 3 mg/kg, iv; type: ADME, organism-based, Plasma; set-up: dose 3 mg/kg, route intravenous; details: in vivo
In short: (§5)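 Rat pharmacokinetics; oral and intravenous dosing, with group sizes of 5, 5 and 4 rats. Parameters derived: systemic clearance, volume of distribution, area under the plasma concentration–time curve, maximum plasma concentration and percent oral bioavailability.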

[30] = Cmax in rat at 3 mg/kg, iv; type: ADME, organism-based; set-up: dose 3 mg/kg, route intravenous; details: in vivo; in short: as §5
[31] = Oral bioavailability in rat at 15 mg/kg; type: ADME, organism-based; details: in vivo
Rattus norvegicus [32] = assay: Systemic clearance in rat at 15 mg/kg, po; type: ADME, organism-based; set-up: dose 15 mg/kg, route oral; details: in vivo
Rattus norvegicus [33] = assay: Volume of distribution at steady state in rat at 15 mg/kg, po; type: ADME, organism-based; set-up: dose 15 mg/kg, route oral; details: in vivo
Rattus norvegicus [34] = assay: AUC in rat at 15 mg/kg, po; type: ADME, organism-based, Plasma; set-up: dose 15 mg/kg, route oral; details: in vivo; in short: as §5
[35] = Cmax in rat at 15 mg/kg, po; type: ADME, organism-based; set-up: dose 15 mg/kg, route oral; details: in vivo; in short: as §5
Mus musculus [36] = assay: Toxicity in mouse C26 cells xenografted Balb/C mouse assessed as body weight changes at 10 mg/kg, iv dosed every 2 days for 8 days; type: organism-based; set-up: dose 10 mg/kg, route intravenous; details: in vivo; in short: as §4
Mus musculus [37] = assay: Toxicity in human A2780S cells xenografted Balb/C mouse assessed as body weight changes at 10 mg/kg, iv dosed every 2 days for 8 days; type: organism-based, A2780; set-up: dose 10 mg/kg, route intravenous; details: in vivo; in short: as §4
Mus musculus [38] = assay: Toxicity in cisplatin-resistant human […] cells xenografted Balb/C mouse assessed as body weight changes at 10 mg/kg, iv dosed every 2 days for 7 days; type: organism-based, A2780cisR; set-up: dose 10 mg/kg, route intravenous; details: in vivo; in short: as §4
Mus musculus [39] = assay: Toxicity in human HepG2 cells xenografted Balb/C mouse assessed as body weight changes at 25 mg/kg, po dosed every 2 days for 11 days; type: organism-based; set-up: dose 25 mg/kg, route oral; details: in vivo; in short: as §4
Mus musculus [40] = assay: Toxicity in mouse C26 cells xenografted Balb/C mouse assessed as mortality level at 10 mg/kg, iv dosed every 2 days for 8 days; type: organism-based; set-up: dose 10 mg/kg, route intravenous; details: in vivo; in short: as §1

## CC(=O)O[C@H]1C(=O)[C@@]2(C)[C@H]([C@H](OC(=O)c3ccccc3)[C@]3(O)C[C@H](OC(=O)[C@H](O)[C@@H](NC(=O)c4ccccc4)c4ccccc4)C(C)=C1C3(C)C)[C@]1(OC(C)=O)CO[C@@H]1C[C@@H]2O [PACLITAXEL]
Mus musculus [1]
  Activity: Non-toxic
[2]
  Activity: 76%
[3]
  Activity: 69%
HepG2 [4]; Homo sapiens, HepG2, 48 h
  IC50: 38 nM
[5]
  IC50: 210 nM
[6]
  IC50: 16 nM
[7]
  IC50: 24 nM
NCI-H358
  IC50: 2 nM
MCF7
  IC50: 132 nM
[8]
  IC50: 4 nM
AGS
  IC50: 8 nM
U-251
  IC50: 23 nM
[9]
  IC50: 107 nM
[10]
  IC50: 266 nM
Mus musculus [11]
  Activity: -3.7%
Mus musculus [12]
  Activity: -5.6%
Mus musculus [13]
  Activity: Non-toxic

## COc1cccc2c1C(=O)c1c(O)c3c(c(O)c1C2=O)C[C@@](O)(C(=O)CO)C[C@@H]3O[C@H]1C[C@H](N)[C@H](O)[C@H](C)O1.Cl [DOXORUBICIN HYDROCHLORIDE]
Mus musculus [14]
  Activity: Non-toxic
HepG2 [15]
  Activity: 61%
[16]
  IC50: 5300 nM
Mus musculus [17]
  Activity: 0.5%

## COc1ccc(/C=C/C(=O)c2ccc(OC)c3c2OC(C)(C)C=C3)cc1N.Cl
Mus musculus [18]
  Activity: Non-toxic
Mus musculus [19]
  Activity: Non-toxic
Mus musculus [20]
  Activity: Non-toxic
[21]
  Activity: 86%
[22]
  Activity: 61%
[23]
  Activity: 51%
HepG2 [24]
  Activity: 78%
HepG2 [4]; hepg2
  IC50: 9 nM
[25]
  solubility kinetic: 64 µg/mL
[26]
  MTD: 250 mg/kg
Rattus norvegicus [27]
  CL: 50 mL/min/kg
[28]
  Vd: 31 L/kg
Rattus norvegicus [29]
  AUC: 973 ng·h/mL
[30]
  Cmax: 1510 ng/mL
[31]
  bioavailability: 47%
Rattus norvegicus [32]
  CL: 123 mL/min/kg
Rattus norvegicus [33]
  Vdss: 47 L/kg
Rattus norvegicus [34]
  AUC: 2260 ng·h/mL
[35]
  Cmax: 449 ng/mL
Mus musculus [36]
  Activity: 0.8%
Mus musculus [37]
  Activity: -2.5%
Mus musculus [38]
  Activity: 1%
Mus musculus [39]
  Activity: 7.6%
Mus musculus [40]
  Activity: Non-toxic
